From ChEMBL document CHEMBL4229392, “An Efficient Buchwald-Hartwig/Reductive Cyclization for the Scaffold Diversification of Halogenated Phenazines: Potent Antibacterial Targeting, Biofilm Eradication, and Prodrug Exploration” (J Med Chem, 2018)
In brackets after ≈: the same amount, converted by molar mass. Activity calls are given as the source filed them. The rule behind the calls is not given here.

How the values were obtained:
Staphylococcus aureus [1] = experiment: Antibacterial activity against methicillin-resistant Staphylococcus aureus BAA-1707 after 16 to 18 hrs by broth microdilution method; type: functional
Procedure, shortened: (§1)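 CLSI broth microdilution in Lysogeny Broth, eleven two-fold dilutions spanning 0.10–100 µM; ~10^5 cells per well from log-phase culture; DMSO vehicle (top 1% v/v). MIC = lowest concentration preventing growth after 16–18 h at 37 °C, supported by OD600; three independent experiments.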

HeLa = experiment: Cytotoxicity against human HeLa cells after 24 hrs by LDH release assy; type: cell-based
Procedure, shortened: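 HeLa cells in DMEM with 10% FBS at 37 °C, 5% CO2, dosed at 70-80% confluence with compound diluted in medium at 25, 50 and 100 µM for 24 h. Supernatant mixed with LDH reaction mixture, 30 min at room temperature, stopped, A490 read. Triton X-100 (2% v/v) as maximal-release control, medium only as no-death control, DMSO as vehicle. Three independent experiments.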

Staphylococcus aureus [2] = experiment: Bactericidal activity against methicillin-resistant Staphylococcus aureus BAA-1707 planktonic cells after 24 hrs by calgary biofilm device method; type: organism-based
Procedure, shortened: (§2)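 Biofilms grown 24 h at 37 °C on Calgary device pegs from mid-log culture diluted 1,000-fold in TSB + 0.5% glucose; washed pegs challenged 24 h at 37 °C with 2-fold serial dilutions. Challenge medium subcultured into fresh TSBG overnight; MBC = concentration without visible turbidity; at least three independent experiments.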

[3] = Half life in human serum by LC-MS analysis; type: ADME, cell-free
Procedure, shortened: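 Human serum pre-warmed to 37 °C, spiked with prodrug from 10 mM DMSO stock plus internal standard, vortexed, then held 1 to 60 min. At each time point, acetonitrile with 0.5% formic acid was added to precipitate proteins. Released active HP was quantified as its ratio to internal standard against standard curves.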

Enterococcus faecium [4] = experiment: Bactericidal activity against vancomycin-resistant Enterococcus faecium ATCC 700221 planktonic cells after 24 hrs by calgary biofilm device method; type: organism-based; procedure, shortened: as §2
Staphylococcus aureus [5] = experiment: Induction of biofilm eradication of methicillin-resistant Staphylococcus aureus BAA-1707 after 24 hrs by calgary biofilm device method; type: functional
Procedure, shortened: (§3)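 Calgary device: biofilms established 24 h at 37 °C from mid-log culture diluted 1,000-fold in TSBG (0.5% glucose), washed, exposed 24 h to 2-fold serial dilutions, then peg lid moved to fresh TSBG for 24 h recovery. MBEC = lowest concentration giving no turbidity; at least three independent experiments.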

Enterococcus faecium [6] = experiment: Antibacterial activity against vancomycin-resistant Enterococcus faecium ATCC 700221 after 16 to 18 hrs by broth microdilution method; type: functional; procedure, shortened: as §1
Staphylococcus aureus [7] = experiment: Antibacterial activity against methicillin-resistant Staphylococcus aureus BAA-1707 after 16 hrs by agar diffusion method; type: functional
[8] = tested on: Staphylococcus epidermidis; experiment: Induction of biofilm eradication of methicillin-resistant Staphylococcus epidermidis ATCC 35984 after 24 hrs by calgary biofilm device method; type: functional; procedure, shortened: as §3
[9] = Hemolytic activity in human RBC at 200 uM after 1 hr relative to control; type: ADME, cell-based, Erythrocyte; settings: red blood cells (erythrocytes), read-out: Activity
Procedure, shortened: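 Human RBCs drawn fresh into EDTA were washed three times in Tris-buffered saline (0.01 M Tris, 0.155 M NaCl, pH 7.2). 2% hRBC suspension was added to compound from DMSO stock, final 200 µM, for 1 h at 37 °C, then centrifuged and supernatant OD405 read. Scaled between DMSO (0%) and Triton X (100%). Three independent experiments.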

[10] = tested on: Staphylococcus epidermidis; experiment: Bactericidal activity against methicillin-resistant Staphylococcus epidermidis ATCC 35984 planktonic cells after 24 hrs by calgary biofilm device method; type: organism-based; procedure, shortened: as §2
Enterococcus faecium [11] = experiment: Induction of biofilm eradication of vancomycin-resistant Enterococcus faecium ATCC 700221 after 24 hrs by calgary biofilm device method; type: functional; procedure, shortened: as §3
Staphylococcus aureus [12] = experiment: Bactericidal activity against methicillin-resistant Staphylococcus aureus 2 planktonic cells after 24 hrs by calgary biofilm device method; type: organism-based; procedure, shortened: as §2
Staphylococcus aureus [13] = experiment: Induction of biofilm eradication of methicillin-resistant Staphylococcus aureus 2 after 24 hrs by calgary biofilm device method; type: functional; procedure, shortened: as §3
Staphylococcus aureus [14] = experiment: Induction of biofilm eradication of methicillin-resistant Staphylococcus aureus BAA-44 after 24 hrs by calgary biofilm device method; type: functional; procedure, shortened: as §3
Staphylococcus aureus [15] = experiment: Antibacterial activity against methicillin-resistant Staphylococcus aureus 2 after 16 to 18 hrs by broth microdilution method; type: functional; procedure, shortened: as §1
[16] = tested on: Staphylococcus epidermidis; experiment: Antibacterial activity against methicillin-resistant Staphylococcus epidermidis ATCC 35984 after 16 to 18 hrs by broth microdilution method; type: functional
[17] = tested on: Mycobacterium tuberculosis; experiment: Antibacterial activity against Mycobacterium tuberculosis H37Ra ATCC 25177 after 7 days; type: functional; settings: H37Ra ATCC 25177, 168 h
Procedure, shortened: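 M. tuberculosis H37Ra grown two weeks in Middlebrook 7H9, diluted to OD600 0.01; two-fold serial dilutions 0.024–50 µM (streptomycin positive control, 0.16–340 µM); final DMSO 0.5%. Incubated 7 days at 37 °C; MIC = lowest concentration with no growth, OD600 recorded; three independent experiments.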

Staphylococcus aureus [18] = experiment: Bactericidal activity against methicillin-resistant Staphylococcus aureus BAA-44 planktonic cells after 24 hrs by calgary biofilm device method; type: organism-based; procedure, shortened: as §2
[19] = Metal chelating activity assessed as compound-Fe2+ complex formation at 5 mM by UV-vis spectrometry
Procedure, shortened: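 HP solutions given ammonium iron(II) sulfate hexahydrate; UV-vis scans 300–700 nm in 2 nm steps, λmax 374 nm. Loss of absorbance at 374 nm taken as loss of free hydroxyphenazine and formation of phenazine–iron(II) complex.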

[20] = Metal chelating activity assessed as compound-copper complex formation by UV-vis spectrometry

Compound | MIC (Staphylococcus aureus [1]) [µM] | IC50 (HeLa) [µM] | MBC (Staphylococcus aureus [2]) [µM] | MBC (Enterococcus faecium [4]) [µM] | MBEC (Staphylococcus aureus [5]) [µM] | MIC (Enterococcus faecium [6]) [µM] | MBEC [8] [µM] | hemolysis at 1 h, 200 µM [9] [%] | MBC [10] [µM] | MBEC (Enterococcus faecium [11]) [µM] | MBC (Staphylococcus aureus [12]) [µM] | MBEC (Staphylococcus aureus [13]) [µM] | MIC (Staphylococcus aureus [15]) [µM] | MIC [16] [µM] | other results
CC1=C(C)C(=O)C(COC(=O)OCOc2c(Br)cc(Br)c3nc4cc(Cl)ccc4nc23)=C(C)C1=O | 0.15 (≈ 0.0937 µg/mL) | > 100 | 6.25 (≈ 3.9 µg/mL) | 3.13 (≈ 1.96 µg/mL) | 12.5 | 1.56 (≈ 0.974 µg/mL) | 25 | 2.7 | 12.5 (≈ 7.81 µg/mL) | 3.13 | – | – | – | – | half-life [3]: 11.4 min; inhibition zone (IZ) (Staphylococcus aureus [7]): 2.86 cm2
CN[C@H](CC(C)C)C(=O)N[C@H]1C(=O)N[C@@H](CC(N)=O)C(=O)N[C@H]2C(=O)N[C@H]3C(=O)N[C@H](C(=O)N[C@H](C(=O)O)c4cc(O)cc(O)c4-c4cc3ccc4O)[C@H](O)c3ccc(c(Cl)c3)Oc3cc2cc(c3O[C@@H]2O[C@H](CO)[C@@H](O)[C@H](O)[C@H]2O[C@H]2C[C@](C)(N)[C@H](O)[C@H](C)O2)Oc2ccc(cc2Cl)[C@H]1O [VANCOMYCIN] | – | – | 3.9 (≈ 5.65 µg/mL) | > 200 | >2000 | > 100 | >2000 | ≤ 1 | 3 (≈ 4.35 µg/mL) | 150 | 3 (≈ 4.35 µg/mL) | >2000 | – | – | MBEC (Staphylococcus aureus [14]): >2000 µM
CC(=O)NC[C@H]1CN(c2ccc(N3CCOCC3)c(F)c2)C(=O)O1 [LINEZOLID] | 12.5 (≈ 4.22 µg/mL) | – | 31.3 (≈ 10.6 µg/mL) | – | >2000 | – | – | ≤ 1 | – | – | – | >2000 | 3.13 (≈ 1.06 µg/mL) | – | –
CC(C)(C)c1ccc2nc3c(O)c(Br)cc(Br)c3nc2c1 | 0.1 (≈ 0.041 µg/mL) | > 100 | – | 1.56 (≈ 0.64 µg/mL) | – | 0.1 (≈ 0.041 µg/mL) | 3.13 | ≤ 1 | 6.25 (≈ 2.56 µg/mL) | – | 3.13 (≈ 1.28 µg/mL) | 3.13 | 0.1 (≈ 0.041 µg/mL) | 0.1 (≈ 0.041 µg/mL) | –
Cc1cc(C)c2nc3c(Br)cc(Br)c(O)c3nc2c1 | 0.075 to 0.08 (≈ 0.0287 to 0.0306 µg/mL) | > 100 | – | – | – | 0.2 (≈ 0.0764 µg/mL) | – | 2.2 | – | – | – | – | 0.3 (≈ 0.115 µg/mL) | 0.1 (≈ 0.0382 µg/mL) | MIC [17]: 50 µM (≈ 19.1 µg/mL)
Oc1c(Br)cc(Br)c2nc3ccccc3nc12 | – | > 100 | 18.8 to 37.5 (≈ 6.66 to 13.3 µg/mL) | 23.5 (≈ 8.32 µg/mL) | 150 | 6.25 (≈ 2.21 µg/mL) | 100 | ≤ 1 | 50 (≈ 17.7 µg/mL) | 9.38 | 50 (≈ 17.7 µg/mL) | 100 | – | – | MIC [17]: 25 µM (≈ 8.85 µg/mL); MBC (Staphylococcus aureus [18]): 37.5 µM (≈ 13.3 µg/mL); MBEC (Staphylococcus aureus [14]): 150 µM
CS(=O)(=O)N1CCN(C(=O)Oc2c(Br)cc(Br)c3nc4ccccc4nc23)C1=O | – | > 100 | 37.5 (≈ 20.4 µg/mL) | 9.38 (≈ 5.1 µg/mL) | 75 | 3.13 (≈ 1.7 µg/mL) | 37.5 | ≤ 1 | 18.8 (≈ 10.2 µg/mL) | 9.38 | – | – | – | 1.56 (≈ 0.849 µg/mL) | half-life [3]: < 1 min
CCN(CC)c1ccc2nc3c(O)c(Br)cc(Br)c3nc2c1Br | 0.15 (≈ 0.0756 µg/mL) | > 100 | 9.38 (≈ 4.73 µg/mL) | – | 4.69 | 0.3 (≈ 0.151 µg/mL) | 6.25 | ≤ 1 | 9.38 (≈ 4.73 µg/mL) | – | – | – | 0.3 (≈ 0.151 µg/mL) | 0.1 (≈ 0.0504 µg/mL) | –
CCc1ccc2nc3c(O)c(Br)cc(Br)c3nc2c1 | 0.1 (≈ 0.0382 µg/mL) | > 50 | 75 (≈ 28.7 µg/mL) | 50 (≈ 19.1 µg/mL) | 150 | 2.35 (≈ 0.898 µg/mL) | 75 | 3 | 50 (≈ 19.1 µg/mL) | – | 75 (≈ 28.7 µg/mL) | 150 | 0.59 (≈ 0.225 µg/mL) | 0.1 (≈ 0.0382 µg/mL) | MIC [17]: 6.25 µM (≈ 2.39 µg/mL); MBC (Staphylococcus aureus [18]): 75 µM (≈ 28.7 µg/mL); MBEC (Staphylococcus aureus [14]): 75 µM
Cc1ccc2nc3c(Br)cc(Br)c(O)c3nc2c1C | > 100 | – | – | – | – | > 100 | – | – | – | – | – | – | – | > 100 | Activity [19]: inactive
Oc1c(Br)cc(Br)c2nc3cc(Oc4ccccc4)ccc3nc12 | 0.075 (≈ 0.0335 µg/mL) | > 100 | – | – | – | 0.2 (≈ 0.0892 µg/mL) | – | ≤ 1 | – | – | – | – | 0.39 (≈ 0.174 µg/mL) | 0.1 (≈ 0.0446 µg/mL) | MIC [17]: 6.25 µM (≈ 2.79 µg/mL); MBC (Staphylococcus aureus [18]): 25 µM (≈ 11.2 µg/mL)
CO[C@H]1/C=C/O[C@@]2(C)Oc3c(C)c(O)c4c(O)c(c(/C=N/N5CCN(C)CC5)c(O)c4c3C2=O)NC(=O)/C(C)=C\C=C\[C@H](C)[C@H](O)[C@@H](C)[C@@H](O)[C@@H](C)[C@H](OC(C)=O)[C@@H]1C [RIFAMPIN] | – | – | – | – | – | – | 15.6 | – | 3 (≈ 2.47 µg/mL) | – | 2 (≈ 1.65 µg/mL) | 46.9 | 0.1 (≈ 0.0823 µg/mL) | 0.1 (≈ 0.0823 µg/mL) | –
COCCOCCOCCOCCOC(=O)Oc1c(Br)cc(Br)c2nc3cc(Oc4ccccc4)ccc3nc12 | 0.1 (≈ 0.068 µg/mL) | – | 18.8 (≈ 12.8 µg/mL) | – | 4.69 | 0.3 (≈ 0.204 µg/mL) | – | ≤ 1 | 9.38 (≈ 6.38 µg/mL) | 1.17 | – | – | – | 0.075 (≈ 0.051 µg/mL) | half-life [3]: < 1 min
CCc1cccc2nc3c(Br)cc(Br)c(O)c3nc12 | > 100 | – | – | – | – | > 100 | – | – | – | – | – | – | – | > 100 | Activity [19]: inactive; Activity [20]: inactive
